Assay type in all cases: functional, cell-based
Common to all, as to details: Mus musculus

The subject of assay [1] is L1210. Kind of assay: Compound was evaluated for antitumor activity against 10e 6 L1210 cells implanted intraperitoneally into mice after treatment on days 1-9.
Assay [2] deals with L1210. The assay can be described thus: Compound was evaluated for antitumor activity against 10e 6 L1210 cells implanted intraperitoneally into mice after treatment on day 1(reference 9). In outline: (§1)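 Mice received 10⁶ L1210 ascites cells ip and were treated ip on day 1 only. Treatment groups had six mice. The optimal dose was recorded in mg/kg, and activity was recorded as the maximum percent T/C, as defined in ref 9.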

For assay [3], the system named is L1210. Kind of assay: Compound was evaluated for antitumor activity against 10e 6 L1210 cells implanted intraperitoneally into mice after treatment on day 1(maximum percentage toxicity)(reference 9). In outline:
as §1

For assay [4], the system named is L1210. The assay can be described thus: Compound was evaluated for antitumor activity against 10e 6 L1210 cells implanted intraperitoneally into mice after treatment on day 1. A digest of the protocol:
as §1

For assay [5], the system named is L1210. Kind of assay: Compound was evaluated for antitumor activity against 10e 6 L1210 cells implanted intraperitoneally into mice after treatment on days 1-9 (maximum percentage toxicity).
For assay [6], the system named is L1210. The assay can be described thus: Compound was evaluated for antitumor activity against 10e 6 L1210 cells implanted intraperitoneally into mice after treatment on day 1(maximum percentage toxicity). A digest of the protocol:
as §1

Assay [7] has as its system L1210. Kind of assay: Compound was evaluated for antitumor activity against 10e 6 L1210 cells implanted intraperitoneally into mice after treatment on days 1-5. A digest of the protocol:
(§2)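 Mice were implanted ip with 10⁶ L1210 ascites cells and treated ip on days 1-5, with the dose given in mg/kg per injection. Groups had six mice each. The read-out was the optimal dose and the maximum percent T/C, as defined in ref 9.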

The subject of assay [8] is L1210. Kind of assay: Compound was evaluated for antitumor activity against 10e 6 L1210 cells implanted intraperitoneally into mice after treatment on days 1-5 (maximum percentage toxicity). In outline: as §2

As to Dichloro-diammonium-platinum, the Optimal dose in the assay on L1210 [1] worked out at 20 mg/kg; in the assay on L1210 [2], 120 mg/kg; in the assay with L1210 [4], 48 mg/kg; in the assay on L1210 [7], 12 mg/kg. Moreover, the T/C (usually the result in the treated group divided by that in the control group, in per cent) with L1210 [3] is 164%; in the assay with L1210 [5], 193%; in the assay with L1210 [6], 150%; with L1210 [8] it was 157%.

Turning to Dichloro-dibromo-diammonium platinum, the values for the Optimal dose with L1210 [4] and in the assay with L1210 [7] were 12 mg/kg and 0.75 mg/kg, respectively. Moreover, the T/C with L1210 [6] was 136%; in the assay on L1210 [8] it was 129%.

On to Tetrachloro-diammonium platinum, for which the Optimal dose in the assay on L1210 [4] was found to be 32 mg/kg; with L1210 [7], 4 mg/kg. Moreover, the T/C in the assay on L1210 [6] was 121%; with L1210 [8], 114%.
